Laboratory results as given in ChEMBL document CHEMBL1828575, “Design, synthesis and antiproliferative activities of biarylolefins based on polyhydroxylated and carbohydrate scaffolds” (Eur J Med Chem, 2011).

Experiments:
Type in all cases: functional
[1] = tested on: SN12C; assay: Cytotoxicity against human SN12C cells assessed as cellular growth at 10 uM after 48 hrs by SRB assay
Outline: (§1)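 NCI-60 panel lines grown in RPMI 1640 with 5% FBS and 2 mM L-glutamine. Plated at 5000–40,000 cells/well and preincubated 24 h at 37 °C, 5% CO₂, with time-zero plates fixed in TCA. Compounds, dissolved in DMSO and diluted in medium, were applied for 48 h. Cells were TCA-fixed (10% final for adherent, 16% for suspension) and stained with 0.4% SRB in 1% acetic acid. Dye was solubilised in 10 mM Tris base and read at 515 nm; growth was expressed as a percentage of untreated control.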

[2] = tested on: NCI-H226; assay: Antitumor activity against human NCI-H226 cells after 48 hrs by SRB assay; details: NCI-H226, 48 h
Outline: (§2)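 NCI60 panel in RPMI 1640 with 5% FBS and 2 mM L-glutamine. Cells were plated at 5000–40,000/well by doubling time, held 24 h, then time-zero plates were TCA-fixed. Five concentrations (10-fold or half-log dilutions of DMSO stocks) were applied for 48 h at 37 °C, 5% CO2. Cells were fixed with cold TCA (10% final adherent, 16% suspension) and stained with 0.4% SRB. Bound dye was dissolved in 10 mM Tris and read at 515 nm. GI50, TGI and LC50 were calculated per line.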

[3] = tested on: HOP-62; assay: Antitumor activity against human HOP62 cells after 48 hrs by SRB assay; details: HOP-62, 48 h; outline: as §2
[4] = tested on: SF-268; assay: Antitumor activity against human SF268 cells after 48 hrs by SRB assay; details: SF-268, 48 h; outline: as §2
[5] = tested on: BT-549; assay: Antitumor activity against human BT549 cells after 48 hrs by SRB assay; details: BT-549, 48 h
Outline: (§3)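 NCI60 screen: cells grown in RPMI 1640 with 5% FBS and 2 mM L-glutamine, plated at 5000–40,000 cells/well by doubling time, preincubated 24 h at 37 °C with 5% CO2. Compounds were diluted from DMSO stocks and given for 48 h, at five concentrations for dose response. A time-zero plate was TCA-fixed. Cells were TCA-fixed, stained with 0.4% SRB and read at 515 nm, with growth expressed relative to untreated controls.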

[6] = tested on: MOLT-4; assay: Cytotoxicity against human MOLT4 cells assessed as cellular growth at 10 uM after 48 hrs by SRB assay; outline: as §1
[7] = tested on: NCI-H460; assay: Antitumor activity against human NCI-H460 cells after 48 hrs by SRB assay; details: NCI-H460, 48 h; outline: as §2
[8] = tested on: NCI-H460; assay: Cytotoxicity against human NCI-H460 cells assessed as cellular growth at 10 uM after 48 hrs by SRB assay; outline: as §1
[9] = Cytotoxicity against human NCI60 cells assessed as cellular growth at 10 uM after 48 hrs by SRB assay relative to untreated control; outline: as §1
[10] = tested on: UACC-257; assay: Cytotoxicity against human UACC257 cells assessed as cellular growth at 10 uM after 48 hrs by SRB assay; outline: as §1
[11] = tested on: HT-29; assay: Antiproliferative activity against human HT-29 cells after 48 hrs by SRB assay; details: HT-29, 48 h; outline: as §2
[12] = tested on: UACC-62; assay: Antitumor activity against human UACC62 cells after 48 hrs by SRB assay; details: UACC-62, 48 h
Outline: (§4)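 NCI60 panel cells grown in RPMI 1640 with 5% FBS and 2 mM L-glutamine, plated at 5000–40,000 cells/well and preincubated 24 h at 37 °C, 5% CO₂. Compound was added from DMSO at five concentrations, 10-fold or 1/2 log dilutions, then incubated 48 h.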

[13] = tested on: T47D; assay: Antitumor activity against human T47D cells after 48 hrs by SRB assay; outline: as §4
[14] = tested on: NCI-H522; assay: Antitumor activity against human NCI-H522 cells after 48 hrs by SRB assay; details: NCI-H522, 48 h; outline: as §2
[15] = tested on: OVCAR-4; assay: Antitumor activity against human OVCAR4 cells after 48 hrs by SRB assay; details: OVCAR-4, 48 h; outline: as §2
[16] = tested on: KM12; assay: Antitumor activity against human KM12 cells after 48 hrs by SRB assay; details: KM12, 48 h; outline: as §2
[17] = tested on: SF-268; assay: Cytotoxicity against human SF268 cells assessed as cellular growth at 10 uM after 48 hrs by SRB assay; outline: as §1
[18] = tested on: COLO 205; assay: Antitumor activity against human COLO205 cells after 48 hrs by SRB assay; details: COLO 205, 48 h; outline: as §2
[19] = tested on: SNB-75; assay: Antitumor activity against human SNB75 cells after 48 hrs by SRB assay; details: SNB-75, 48 h; outline: as §4
[20] = tested on: NCI-H226; assay: Cytotoxicity against human NCI-H226 cells assessed as cellular growth at 10 uM after 48 hrs by SRB assay; outline: as §1
[21] = tested on: HL-60(TB); assay: Antitumor activity against human HL-60(TB) cells after 48 hrs by SRB assay; details: HL-60, 48 h; outline: as §3
[22] = read-out: LC50 (the source's name)
[23] = read-out: pLC50 (the source's name) (converted)

In the case of `COc1ccc(/C(=C2\O[C@@H]([C@H]3COC(C)(C)O3)[C@H]3OC(C)(C)O[C@@H]23)c2cc(OC)c(OC)c(OC)c2)cc1O`, the Activity [1] is reported as 84.5%, the GI50 ([2]; read-out: GI50) is reported as 64.7 µM and the CC50 [2, 22] is reported as > 100 µM. For the same molecule, the TGI ([2]; read-out: TGI) was > 100 µM, the GI50 ([2]; read-out: pGI50 (converted)) was 64.6 µM and the CC50 [2, 23] was > 100 µM. The TGI ([2]; read-out: pTGI (converted)) was > 100 µM, the GI50 [3] was 10.9 µM and the TGI [3] was 34.7 µM. For the same molecule, the CC50 [3, 22] was > 100 µM, the LC50 (concentration killing 50% of cells relative to time zero) [4] was > 100 µM and the GI50 ([4]; read-out: GI50) was 7.96 µM. The TGI ([4]; read-out: TGI) was 53.6 µM, the GI50 ([4]; read-out: pGI50 (converted)) was 7.94 µM and the CC50 [4, 23] was > 100 µM. The TGI ([4]; read-out: pTGI (converted)) was 53.7 µM, the CC50 [5, 22] was > 100 µM and the CC50 [5, 23] was > 100 µM. For the same molecule, the Activity [6] was 60.46%, the GI50 ([7]; read-out: GI50) was 29.3 µM and the CC50 [7, 22] was > 100 µM. For the same molecule, the TGI ([7]; read-out: TGI) was > 100 µM, the GI50 ([7]; read-out: pGI50 (converted)) was 29.5 µM and the CC50 [7, 23] was > 100 µM. For the same molecule, the TGI ([7]; read-out: pTGI) was > 100 µM, the Activity [8] was 103.52% and the Activity [9] was 66%. The Activity [10] was 126.04%, the LC50 (50% net cell kill) [11] was > 100 µM and the GI50 ([11]; read-out: GI50) was 4.1 µM. The TGI ([11]; read-out: TGI) was 17.8 µM, the GI50 ([11]; read-out: pGI50 (converted)) was 4.07 µM and the CC50 [11, 23] was > 100 µM. For the same molecule, the TGI ([11]; read-out: pTGI (converted)) was 17.8 µM, the GI50 ([12]; read-out: GI50) was 22.9 µM and the CC50 [12, 22] was > 100 µM. For the same molecule, the TGI ([12]; read-out: TGI) was 57.6 µM, the GI50 ([12]; read-out: pGI50 (converted)) was 22.9 µM and the CC50 [12, 23] was > 100 µM. The TGI ([12]; read-out: pTGI (converted)) was 57.5 µM, the GI50 ([13]; read-out: GI50) was 63.6 µM and the CC50 [13, 22] was > 100 µM. The TGI ([13]; read-out: TGI) was > 100 µM, the GI50 ([13]; read-out: pGI50 (converted)) was 44.7 µM and the CC50 [13, 23] was > 100 µM. The TGI ([13]; read-out: pTGI (converted)) was > 100 µM, the GI50 [14] was 2.95 µM and the TGI [14] was 7.54 µM. The CC50 [14, 22] was 85.6 µM, the GI50 ([15]; read-out: GI50) was 37.5 µM and the CC50 [15, 22] was > 100 µM. The TGI ([15]; read-out: TGI) was > 100 µM, the GI50 ([15]; read-out: pGI50 (converted)) was 37.2 µM and the CC50 [15, 23] was > 100 µM. For the same molecule, the TGI ([15]; read-out: pTGI (converted)) was > 100 µM, the GI50 [16] was 4.1 µM and the LC50 [16] was 72.9 µM. The TGI [16] was 17.8 µM, the Activity [17] was 37.84% and the GI50 ([18]; read-out: GI50) was 27.3 µM. The CC50 [18, 22] was > 100 µM, the TGI ([18]; read-out: TGI) was 63.7 µM and the GI50 ([18]; read-out: pGI50 (converted)) was 27.5 µM. The CC50 [18, 23] was > 100 µM, the TGI ([18]; read-out: pTGI (converted)) was 63.1 µM and the GI50 [19] was 2.89 µM. For the same molecule, the TGI [19] was 7.44 µM, the CC50 [19, 22] was > 100 µM and the Activity [20] was 112.98%. The GI50 ([21]; read-out: GI50) was 6.48 µM, the CC50 [21, 22] was > 100 µM and the TGI ([21]; read-out: TGI) was 56.8 µM. For the same molecule, the GI50 ([21]; read-out: pGI50 (converted)) was 1.62 µM, the CC50 [21, 23] was > 100 µM and the TGI ([21]; read-out: pTGI (converted)) was 56.2 µM.
